Assays:
[1] = biological target: T1, Type-1 angiotensin II receptor (Bos taurus, UniProt P25104); test: Inhibition of specific binding of [125 I ] Angiotensin-II (0.2 nM) to bovine adrenal cortex; assay type: tissue-based
T1 sequence (P25104 whole entry): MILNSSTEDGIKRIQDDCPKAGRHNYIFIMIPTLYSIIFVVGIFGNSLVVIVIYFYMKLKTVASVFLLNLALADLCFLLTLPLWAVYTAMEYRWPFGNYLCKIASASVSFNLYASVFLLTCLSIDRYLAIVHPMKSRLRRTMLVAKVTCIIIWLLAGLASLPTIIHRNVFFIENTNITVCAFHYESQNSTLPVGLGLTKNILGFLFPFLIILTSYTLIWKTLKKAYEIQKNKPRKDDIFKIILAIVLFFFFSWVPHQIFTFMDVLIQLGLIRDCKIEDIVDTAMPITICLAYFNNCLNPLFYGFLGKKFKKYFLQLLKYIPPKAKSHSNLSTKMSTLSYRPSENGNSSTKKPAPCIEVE

Rattus norvegicus [2] = test: Percent inhibition of the Angiotensin-II (0.1micro g/kg, iv) induced pressor response after 7 hours of administration (1 mg/kg po) in rat; assay type: functional
In short: (§1)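 Conscious male Sprague-Dawley rats dosed orally with test compound; pressor response to AII challenge (0.1 µg/kg iv) measured at 3 and 7 h after dosing and expressed as percent inhibition. Duplicate experiments, with n = 3 for some compounds; variation in % inhibition under 30%.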

[3] = biological target: T2, Angiotensin II receptor (Rattus norvegicus) (UniProt P29089+P25095+P35351); test: Percent inhibition of the Angiotensin-II (0.1ug/kg, iv) induced pressor response after 3 hours of administration (1 mg/kg po) in rats; assay type: functional, organism-based; in short: as §1
Oryctolagus cuniculus = species on record: Oryctolagus cuniculus; test: Concentration required for inhibition of Angiotensin-II induced rabbit aorta strips contraction; assay type: functional
In short: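 Isolated rabbit aortic strips contracted with AII (10 nM); test compound inhibition measured from concentration-inhibition curves, n = 6-8; IC50 is the concentration halving the AII-induced contraction.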

Rattus norvegicus [4] = test: Percent inhibition of the Angiotensin-II (0.1micro g/kg, iv) induced pressor response after 3 hours of administration (10 mg/kg po) in rats; assay type: functional; in short: as §1
Rattus norvegicus [5] = test: Percent inhibition of the Angiotensin-II (0.1micro g/kg, iv) induced pressor response after 7 hours of administration (10 mg/kg po) in rats; assay type: functional; in short: as §1
[6] = biological target: T2, Angiotensin II receptor (Rattus norvegicus); test: Percent inhibition of the Angiotensin-II (0.1micro g/kg, iv) induced pressor response after 7 hours of administration (3 mg/kg po) in rats; assay type: functional, organism-based; in short: as §1
[7] = biological target: T2, Angiotensin II receptor (Rattus norvegicus); test: Percent inhibition of the Angiotensin-II (0.1ug/kg, iv) induced pressor response after 3 hours of administration (3 mg/kg po) in rats; assay type: functional, organism-based; in short: as §1
[8] = biological target: T2, Angiotensin II receptor (Rattus norvegicus); test: Percent inhibition of the Angiotensin-II (0.1ug/kg, iv) induced pressor response after 7 hours of administration (1 mg/kg po) in rats; assay type: functional, organism-based; in short: as §1
Rattus norvegicus [9] = test: Percent inhibition of the Angiotensin-II (0.1 micro g/kg, iv) induced pressor response after 3 hours of administration (3 mg/kg po) in rats; assay type: functional; in short: as §1
Rattus norvegicus [10] = test: Percent inhibition of the Angiotensin-II (0.1micro g/kg, iv) induced pressor response after 7 hours of administration (1 mg/kg po) in rats.; assay type: functional; in short: as §1
Rattus norvegicus [11] = test: Percent inhibition of the Angiotensin-II (0.1 micro g/kg, iv) induced pressor response after 7 hours of administration (1 mg/kg po) in rats; assay type: functional; in short: as §1
Rattus norvegicus [12] = test: Percent inhibition of the Angiotensin-II (0.1micro g/kg, iv) induced pressor response after 7 hours of administration (1 mg/kg po) in rats; assay type: functional; in short: as §1

Row | IC50 [1] | inhibition [3] | inhibition [6] | inhibition [7] | inhibition [8] | Compound | other results
1 | 800 nM | 42% | – | – | – | CNCc1nc2cccc(C(=O)O)c2n1Cc1ccc(-c2ccccc2-c2nn[nH]n2)cc1 | Inhibition (Rattus norvegicus [2]): 50%
2 | 110 nM | 100% | 100% | 100% | 92% | CCOc1nc2cccc(C(=O)O)c2n1Cc1ccc(-c2ccccc2-c2nnn[nH]2)cc1 | IC50 (Oryctolagus cuniculus): 0.2 nM; Inhibition (Rattus norvegicus [4]): 100%; Inhibition (Rattus norvegicus [5]): 100%
3 | – | 79% | 95% | – | 62% | CCc1nc2cccc(C(=O)O)c2n1Cc1ccc(-c2ccccc2-c2nn[nH]n2)cc1 | Inhibition (Rattus norvegicus [9]): 96%
4 | – | 81% | 100% | 100% | – | CCNc1nc2cccc(C(=O)O)c2n1Cc1ccc(-c2ccccc2-c2nn[nH]n2)cc1 | Inhibition (Rattus norvegicus [10]): 85%
5 | – | 38% | 61% | 52% | – | CCCCNc1nc2cccc(C(=O)O)c2n1Cc1ccc(-c2ccccc2-c2nn[nH]n2)cc1 | Inhibition (Rattus norvegicus [11]): 19%
6 | – | 28% | – | – | – | CNc1nc2cccc(C(=O)O)c2n1Cc1ccc(-c2ccccc2-c2nn[nH]n2)cc1 | Inhibition (Rattus norvegicus [12]): 49%
